Among the data in the array DNA melting data of Ke et al. (doi:10.1101/2024.01.08.574731) are Tm and folding enthalpy values, retold here.

The nature of data set [1]: melting temperature; fluorescence melt of hairpins on a sequencing array, two-state fit, raised by 9.35 °C to match UV melts. The conditions noted are these: sodium 0.088 M. Put shortly:
(§1)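 Hairpins were imaged by Cy3 fluorescence on a sequenced MiSeq flow cell with annealed Cy3 and quencher oligos, in 50 mM Na-HEPES pH 8.0, 25 mM NaCl, in 2.5 °C steps up to 60 °C. Bootstrapped two-state fits of normalised signals gave melting temperature and folding enthalpy. Four replicates were combined by inverse variance, and fitted temperatures were raised by 9.35 °C to match UV melts.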

Data set [2] is described as follows: folding enthalpy; higher = less favourable; fluorescence melt of hairpins on a sequencing array, two-state fit. As to conditions: sodium 0.088 M. Put shortly:
as §1

As to GTTGGCGGAAACACCAAC (((((.(....).))))), in data set [1], the Tm was found to be 47.4 °C. Moreover, the folding enthalpy in data set [2] is -36 kcal/mol.
Turning to GTTGGCGGAAACGCCAGC (.(((((....))))).), in data set [1], the Tm was 58.2 °C. In data set [2], the folding enthalpy is -15.4 kcal/mol.
On to GTTGGGCGAAAGCCAAAC (((.(((....))).))), for which the Tm in data set [1] turned out to be 56.9 °C. Moreover, the folding enthalpy in data set [2] was -21.5 kcal/mol.
Regarding GTTGGGCGAAAGCCAAC (((.(((....)))))), the Tm in data set [1] was 53 °C. Besides, the folding enthalpy in data set [2] is -17.5 kcal/mol.
The corresponding values for GTTGGGCGAAAGCCTAAC (((.(((....))).))) are 54.9 °C and -23.1 kcal/mol.
The corresponding values for GTTGGTACGAAAGTAAAC (((..(((....)))))) are 34.6 °C and -19.1 kcal/mol.
Take GTTGGTCCGAAAGGAAAC (((..(((....)))))): in data set [1], the Tm was 36.9 °C. Besides, in data set [2], the folding enthalpy was -23.4 kcal/mol.
The corresponding values for GTTGGTGGAAACACCAAC (((((((....))))))) are 66.2 °C and -46.1 kcal/mol.
The corresponding values for GTTGGTGGAAACGCCAAC (((((.(....).))))) are 54.4 °C and -40 kcal/mol.
As to GTTGTAGAAATACAAC ((((((....)))))), in data set [1], the Tm stood at 47.5 °C. The folding enthalpy in data set [2] was -32.4 kcal/mol.
For the sequence GTTGTAGCGAAAGCTAAC (((..(((....)))))), in data set [1], the Tm stood at 48.1 °C. Further, the folding enthalpy in data set [2] was -23 kcal/mol.
With GTTGTAGGAAACTATAAC (((.(((....))).))), the Tm in data set [1] came to 34 °C. For the same sequence, in data set [2], the folding enthalpy is -24.6 kcal/mol.
The corresponding values for GTTGTCACGAAAGTGAAC (((..(((....)))))) are 48.1 °C and -23.7 kcal/mol.
The corresponding values for GTTGTCGAAAGACACAAC ((((((....)))..))) are 32.6 °C and -11 kcal/mol.
With GTTGTCGAAAGACAGAAC ((((((....)))..))), in data set [1], the Tm was 35.6 °C. Moreover, the folding enthalpy in data set [2] was -12.9 kcal/mol.
The corresponding values for GTTGTCGAAAGACGTAAC ((((((....)))..))) are 31.9 °C and -11.3 kcal/mol.
The corresponding values for GTTGTCGAAAGACTAAC ((((((....))).))) are 38 °C and -16.9 kcal/mol.
The corresponding values for GTTGTCGGAAACGACAAC (((((((....))))))) are 67 °C and -34.6 kcal/mol.
For GTTGTCGGAAACGATAGC (.(.(((....))).).), the Tm in data set [1] was determined as 32.4 °C. Further, the folding enthalpy in data set [2] is -17.1 kcal/mol.
The corresponding values for GTTGTGCGAAAGCATAAC (((.(((....))).))) are 54 °C and -30.5 kcal/mol.
The corresponding values for GTTGTGGAAACACAAC ((((((....)))))) are 58.3 °C and -38.3 kcal/mol.
For GTTGTGGGAAACCATGAC ((..(((....)))..)), the Tm in data set [1] turned out to be 34.7 °C. The folding enthalpy in data set [2] was -30.4 kcal/mol.
The corresponding values for GTTGTTGGAAACAACAAC (((((((....))))))) are 58.6 °C and -41.5 kcal/mol.
The corresponding values for GTTGTTGGAAACAATAAC (((.(((....))).))) are 39.6 °C and -20.3 kcal/mol.
In the case of GTTTAACGAAAGTTCAAC (((.(((....))).))), in data set [1], the Tm turned out to be 36 °C. Besides, in data set [2], the folding enthalpy is -20.9 kcal/mol.
The corresponding values for GTTTAACGAAAGTTGAAC (((.(((....))).))) are 44.7 °C and -29.9 kcal/mol.
The corresponding values for GTTTAAGGAAACTTAGAC ((.((((....)))).)) are 32.6 °C and -14.3 kcal/mol.
The corresponding values for GTTTACACGAAAGTGAAC (((..(((....)))))) are 25.7 °C and -11.9 kcal/mol.
Consider GTTTACGAAAGTAAAC ((((((....)))))), for which, in data set [1], the Tm was determined as 57.3 °C. Moreover, the folding enthalpy in data set [2] was -28.3 kcal/mol.
As to GTTTACGAAAGTACAAAC ((((((....)))..))), the Tm in data set [1] amounted to 26.2 °C. Besides, the folding enthalpy in data set [2] is -10.6 kcal/mol.
The corresponding values for GTTTAGGGAAACCCAAAC ((((.((....)).)))) are 33.2 °C and -24.7 kcal/mol.
The corresponding values for GTTTAGGGAAACCTAAGC (.(((((....))))).) are 33.8 °C and -21.8 kcal/mol.
GTTTAGGGAAACCTAGAC ((.((((....)))).)): in data set [1], the Tm amounted to 33 °C. The folding enthalpy in data set [2] is -27.4 kcal/mol.
The corresponding values for GTTTAGGGAAACTTAAGC (.(((.(....).))).) are 33.6 °C and -15.4 kcal/mol.
The corresponding values for GTTTAGGGAAACTTAGAC ((.((.(....).)).)) are 32.8 °C and -13.6 kcal/mol.
The corresponding values for GTTTATCGAAAGATAAC (((.(((....)))))) are 35.5 °C and -18.6 kcal/mol.
Turning to GTTTATCGAAAGATGAAC (((.(((....))).))), in data set [1], the Tm amounted to 43.6 °C. The folding enthalpy in data set [2] is -31.2 kcal/mol.
